Assay [1] addresses Sodium-dependent serotonin transporter (Rattus norvegicus, UniProt P31652). Nature of the assay: Binding affinity at the serotonin transporter using [125I]RTI-55 in rat caudate membranes. The format is cell membranes. The method, boiled down: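 Triplicate incubation 18–24 h at 4 °C, then filtration over PEI-presoaked GF/B filters. Eight-point inhibition curves (90–10% of control) give the IC50.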

Assay [2] addresses Sodium-dependent dopamine transporter (Rattus norvegicus) (UniProt P23977). Nature of the assay: Ratio of reuptake inhibition on DA with respect to binding affinity of DA. It is filed as functional.
For assay [3], the target named is T1, Sodium-dependent dopamine transporter (Rattus norvegicus, UniProt P23977). Nature of the assay: Reuptake inhibition at the dopamine transporter labeled with radioligand [3H]dopamine on synaptosomes obtained from rat caudate. It is filed as functional, subcellular, Brain. The method, boiled down: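 Rat caudate synaptosomes (10% sucrose homogenate, 1000g supernatant). [3H]DA at 5 nM final in Krebs-phosphate buffer pH 7.4 with ascorbic acid and 50 μM pargyline. Incubated 15 min at 25 °C. Nonspecific uptake defined with 1 μM GBR 12909. Filtered over GF/B filters and counted. IC50 reported.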
T1 sequence (P23977 whole entry): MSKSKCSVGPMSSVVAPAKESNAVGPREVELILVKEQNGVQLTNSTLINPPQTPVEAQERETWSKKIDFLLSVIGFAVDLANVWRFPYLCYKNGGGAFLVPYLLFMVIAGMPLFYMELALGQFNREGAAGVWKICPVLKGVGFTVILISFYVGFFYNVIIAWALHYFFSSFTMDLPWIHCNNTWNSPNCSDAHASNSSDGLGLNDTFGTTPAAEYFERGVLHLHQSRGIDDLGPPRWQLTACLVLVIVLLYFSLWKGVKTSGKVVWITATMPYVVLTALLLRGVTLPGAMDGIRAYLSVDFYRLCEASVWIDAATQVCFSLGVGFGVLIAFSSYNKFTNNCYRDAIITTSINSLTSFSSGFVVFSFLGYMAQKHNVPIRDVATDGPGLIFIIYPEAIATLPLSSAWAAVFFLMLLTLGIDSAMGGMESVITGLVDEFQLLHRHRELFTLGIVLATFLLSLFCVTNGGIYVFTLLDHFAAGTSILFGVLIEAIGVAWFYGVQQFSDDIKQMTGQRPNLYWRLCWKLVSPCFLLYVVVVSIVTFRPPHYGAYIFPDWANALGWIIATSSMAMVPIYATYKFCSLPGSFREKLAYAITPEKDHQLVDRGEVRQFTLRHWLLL

The target in assay [4] is T1, Sodium-dependent dopamine transporter. Nature of the assay: Binding affinity at the dopamine transporter using [125I]RTI-55 in rat caudate membranes. The format is cell membranes. The method, boiled down: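 [125I]RTI-55 at 0.01 nM (SA 2200 Ci/mmol). […] Incubated in triplicate 18–24 h at 4 °C to equilibrium. Filtered over PEI-presoaked GF/B filters. Eight-point inhibition curves spanning 90% to 10% of control. IC50 reported.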

The target of assay [5] is T2, Monoamine transporters; serotonin & dopamine (Rattus norvegicus) (UniProt P31652+P23977). Nature of the assay: Ratio of reuptake inhibition of 5-HT with respect to DA. The format is functional.
T2 sequence (P23977 whole entry, looked up): as the sequence (P23977 whole entry) above
T2 sequence (P31652 whole entry, looked up): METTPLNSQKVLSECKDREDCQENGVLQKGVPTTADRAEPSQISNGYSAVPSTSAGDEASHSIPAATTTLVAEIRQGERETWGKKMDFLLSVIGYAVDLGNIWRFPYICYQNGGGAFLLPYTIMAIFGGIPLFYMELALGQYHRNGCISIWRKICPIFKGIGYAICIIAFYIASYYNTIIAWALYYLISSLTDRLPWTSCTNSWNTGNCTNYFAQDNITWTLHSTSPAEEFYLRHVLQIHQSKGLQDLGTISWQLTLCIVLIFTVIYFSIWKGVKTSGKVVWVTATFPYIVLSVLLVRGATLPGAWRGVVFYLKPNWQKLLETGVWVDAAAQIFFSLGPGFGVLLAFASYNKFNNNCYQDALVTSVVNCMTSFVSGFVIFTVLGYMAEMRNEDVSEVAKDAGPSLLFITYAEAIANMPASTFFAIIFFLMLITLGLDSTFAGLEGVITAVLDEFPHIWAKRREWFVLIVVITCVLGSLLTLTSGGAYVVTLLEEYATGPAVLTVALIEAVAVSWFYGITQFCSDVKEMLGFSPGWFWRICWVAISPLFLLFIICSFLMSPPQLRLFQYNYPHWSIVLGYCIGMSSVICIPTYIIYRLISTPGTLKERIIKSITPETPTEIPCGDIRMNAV
In assay [6] the target is T1, Sodium-dependent dopamine transporter. Nature of the assay: Reuptake inhibition was determined at the dopamine transporter labeled with radioligand [3H]dopamine in nonstandard conditions on brain membranes obtained from rat. It is filed as functional, Membrane. The method, boiled down:
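Synaptosomes preincubated with drug 60 min at 25 °C in Krebs-phosphate buffer with 1 mg/mL BSA. 5 nM [3H]DA then added for 20 min at 25 °C. Nonspecific uptake defined with 1 μM GBR 12909. Stopped by filtration. Mean ± SD of three independent experiments.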

Assay [7] has the same target. Nature of the assay: Binding affinity was determined at the dopamine transporter labeled with radioligand [125 I] RTI-55 in nonstandard conditions. The essentials:
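Run on rat caudate synaptosomes in Krebs-phosphate buffer with 1 mg/mL BSA. Drug preincubated 60 min at 25 °C, then 10 pM [125I]RTI-55 added for 20 min at 25 °C. Filtered over PEI-presoaked GF/B filters. Nonspecific binding defined with 1 μM GBR 12909. Mean ± SD of three independent experiments.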

Assay [8] deals with T2, Monoamine transporters; serotonin & dopamine (Rattus norvegicus). Nature of the assay: Ratio of binding affinity on SERT with respect to DA. It is filed as protein assay.
Assay [9] can be described thus: Sigma receptor binding was determined by labeling with radioligand [3H](+)-pentazocine on frozen membranes obtained from frozen guinea pig brain.

Sequence of Sodium-dependent dopamine transporter (Rattus norvegicus) (P23977 whole entry): as the sequence (P23977 whole entry) above
Sequence of Sodium-dependent serotonin transporter (P31652 whole entry): as the sequence (P31652 whole entry, looked up) above

In the case of `c1ccc(C(OCCN2CCN(Cc3cc4ccccc4o3)CC2)c2ccccc2)cc1`, the IC50 (as a rule, the concentration at which inhibition is half-maximal) in assay [1] is 1890 nM; in assay [3] it was 22 nM; in [4], 17 nM; in [6] it was 31 nM; in assay [7], 43.6 nM. Besides, the Ratio was determined as 1.3 in [2], 136 in [5] and 110 in assay [8].
In turn, `c1ccc(CCCN2CCN(CCOC(c3ccccc3)c3ccccc3)CC2)cc1` returned a concentration for half-maximal inhibition (IC50) in assay [9] of 17 nM.
Turning to `Fc1ccc(C(OCCN2CCN(Cc3cc4ccccc4o3)CC2)c2ccc(F)cc2)cc1`, the concentration for half-maximal inhibition (IC50) stood at 286 nM in assay [1]; 18.6 nM in assay [3]; 6.4 nM in assay [4]; 12.3 nM in assay [6]; 17.8 nM in assay [7]. Moreover, the Ratio in assay [2] amounted to 2.9; in [5], 41; in [8], 45.
Turning to `c1ccc(C(OCCN2CCN(Cc3cc4ccccc4[nH]3)CC2)c2ccccc2)cc1`, the IC50 in assay [1] was found to be 668 nM; in assay [3] it was 8.8 nM; in assay [4], 1.1 nM; in assay [6] it was 2.62 nM; in assay [7], 2.19 nM. Besides, the Ratio came out at 8 in assay [2], 241 in assay [5] and 619 in [8].

The values above are taken from ChEMBL document CHEMBL1129953, “Heteroaromatic analogs of 1-[2-(diphenylmethoxy)ethyl]- and 1-[2-[bis(4-fluorophenyl)methoxy]ethyl]-4-(3-phenylpropyl)piperazines (GBR 12935 and GBR 12909) as high-affinity dopamine reuptake inhibitors” (J Med Chem, 1997).
